Assays:
Type in all cases: cell-based
[1] = target: T1, Neuronal acetylcholine receptor subunit alpha-7 (Homo sapiens, UniProt P36544); experiment: Binding affinity for nicotinic acetylcholine receptor alpha 7 from human neuroblastoma SH-SY5Y cells; n=3
[2] = target: T1, Neuronal acetylcholine receptor subunit alpha-7; experiment: Dissociation constant for nicotinic acetylcholine receptor alpha 7 from human neuroblastoma SH-SY5Y cells; n=3
[3] = Binding affinity for nicotinic acetylcholine receptor alpha4-beta2 from mouse M10 cells; n=3
Outline: (§1)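 α4β2 receptor immunoisolated with mAb 270 from mouse fibroblast M10 cells. Competition binding against (−)-[³H]nicotine at 7 nM. Ki was obtained from IC50 by Cheng–Prusoff, Ki = IC50/(1 + [L]/KD), with KD 3.8 nM.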

[4] = Dissociation constant for nicotinic acetylcholine receptor alpha4-beta2 of mouse M10 cells; n=3; outline: as §1

T1 sequence (P36544 whole entry): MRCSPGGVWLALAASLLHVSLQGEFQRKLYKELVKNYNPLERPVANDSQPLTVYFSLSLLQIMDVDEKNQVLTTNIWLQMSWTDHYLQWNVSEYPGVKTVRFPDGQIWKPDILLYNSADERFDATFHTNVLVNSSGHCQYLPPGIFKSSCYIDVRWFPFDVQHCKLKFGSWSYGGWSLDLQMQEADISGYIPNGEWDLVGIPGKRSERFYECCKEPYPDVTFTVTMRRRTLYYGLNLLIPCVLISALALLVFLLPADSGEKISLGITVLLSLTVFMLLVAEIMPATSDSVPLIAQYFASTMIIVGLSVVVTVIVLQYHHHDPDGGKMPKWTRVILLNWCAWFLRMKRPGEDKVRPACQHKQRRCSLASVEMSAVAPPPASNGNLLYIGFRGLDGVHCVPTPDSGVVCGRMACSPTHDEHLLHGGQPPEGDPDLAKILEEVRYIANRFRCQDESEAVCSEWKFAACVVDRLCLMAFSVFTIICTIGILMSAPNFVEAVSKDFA

Structure (SMILES) | Ki [1] [µM] | Kd [2] [µM] | Ki [3] [nM] | Kd [4] [µM]
Cc1cc2c(cn1)C1CCC(CC2)N1 (racemic) | ~1000 | 0.00106 | 0.39 | 0.00039
c1cc2c(cn1)C1CCC(CC2)N1 (racemic) | > 100 | 0.00106 | 1.3 | 0.00308
c1cncc([C@@H]2CCCN2)c1 (racemic) [NORNICOTINE] | 138 | 0.00106 | 14 | 
CN1CCC[C@@H]1c1cccnc1 [R-NICOTINE] |  |  | 2.5 | 0.0038
Clc1ccc(C2CC3CCC2N3)cn1 (racemic) [EPIBATIDINE] |  | 0.00106 | 0.035 | 0.00308
